{"data": "Experimental data pooled from the literature", "cell line": "THP-1", "note": "pIC50: −log10 of the molar value."}
{"SMILES": "O=C(/C=C/C=C/c1ccc2c(c1)OCO2)N1CCCCC1", "observed": "cell growth or viability", "method": "MTT", "time": "48 h", "quantity": "IC50", "result": "> 50 µg/mL"}
{"SMILES": "O=[N+]([O-])c1c[nH]nc1-c1nc(-c2ccc3oc4ccccc4c3c2)no1", "observed": "cell growth or viability", "method": "LDH", "time": "24 h", "quantity": "IC50", "result": "9.8 µg/mL"}
{"SMILES": "Nc1nc(Nc2ccc3c(c2)CC[C@@H](N2CCCC2)CC3)nn1-c1cc2c(nn1)-c1ccccc1CCC2", "observed": "cell growth or viability", "method": "trypan blue", "time": "72 h", "quantity": "pIC50", "result": 5.59}
{"SMILES": "CC(C)(C)NCC(O)c1cc(O)cc(O)c1 (centres unmarked)", "observed": "TNF-α release", "mode": "inhibitor", "time": "17 h", "notes": "LPS-stimulated", "quantity": "pIC50", "result": 5.66}
{"SMILES": "O=C(Nc1nnc(-c2cc3ccccc3[nH]2)s1)c1cc2c([nH]c3ccccc32)c(-c2ccc(Cl)cc2)n1", "observed": "cell growth or viability", "method": "MTT", "time": "72 h", "quantity": "pIC50", "result": 5.36}
{"SMILES": "Cl.NCc1ccc(-c2nc(-c3ccc(Oc4ccc(C(F)(F)F)cc4)cc3)no2)cc1", "observed": "cell growth or viability", "method": "LDH", "time": "24 h", "quantity": "IC50", "result": "4.4 µg/mL"}
{"SMILES": "NC[C@H](O)c1ccc(O)c(O)c1", "observed": "TNF-α release", "mode": "inhibitor", "time": "17 h", "notes": "LPS-stimulated", "quantity": "pIC50", "result": 7.00}
{"SMILES": "CCn1c(-c2nnc(NC(=O)c3cc4c([nH]c5ccccc54)c(-c4cc(OC)c(OC)c(OC)c4)n3)s2)cc2ccccc21", "observed": "cell growth or viability", "method": "MTT", "time": "72 h", "quantity": "pIC50", "result": 4.40}
{"SMILES": "CCC(NC(C)C)C(O)c1ccc(O)c(O)c1 (centres unmarked)", "observed": "TNF-α release", "mode": "inhibitor", "time": "17 h", "notes": "LPS-stimulated", "quantity": "pIC50", "result": 5.68}
{"SMILES": "COc1cc(-c2nc(C(=O)Nc3nnc(-c4cc5ccccc5n4C)s3)cc3c2[nH]c2ccccc23)cc(OC)c1OC", "observed": "cell growth or viability", "method": "MTT", "time": "72 h", "quantity": "pIC50", "result": 5.06}
{"SMILES": "CC(CCc1ccc(O)cc1)NCCc1ccc(O)c(O)c1 (centres unmarked)", "observed": "TNF-α release", "mode": "inhibitor", "time": "17 h", "notes": "LPS-stimulated", "quantity": "pIC50", "result": 6.29}
{"SMILES": "C#CCSc1nc(Sc2nnnn2-c2ccccc2)c2nnn(Cc3ccc(OC)cc3)c2n1", "observed": "cell growth or viability", "method": "MTS", "time": "6 days", "quantity": "pIC50", "result": 5.60}
{"SMILES": "CC[C@@H](C)[C@H](N)C(=O)N1Cc2ccccc2C1", "observed": "cell growth or viability", "method": "ATP luminescence", "quantity": "pIC50", "result": 5.77}
{"SMILES": "NCCc1c[nH]cn1", "observed": "TNF-α release", "mode": "inhibitor", "time": "17 h", "notes": "LPS-stimulated", "quantity": "pIC50", "result": 5.72}
{"SMILES": "COc1ccc(-c2nc(C(=O)Nc3nnc(-c4cc5ccccc5[nH]4)s3)cc3c2[nH]c2ccccc23)cc1", "observed": "cell growth or viability", "method": "MTT", "time": "72 h", "quantity": "pIC50", "result": 5.50}
{"SMILES": "CC(C)NC[C@@H](O)c1ccc(O)c(O)c1", "observed": "TNF-α release", "mode": "inhibitor", "time": "17 h", "notes": "LPS-stimulated", "quantity": "pIC50", "result": 7.15}
{"SMILES": "Cn1c(-c2nnc(NC(=O)c3cc4c([nH]c5ccccc54)c(-c4ccc(F)cc4)n3)s2)cc2ccccc21", "observed": "cell growth or viability", "method": "MTT", "time": "72 h", "quantity": "pIC50", "result": 4.48}
{"SMILES": "COc1cc2nccc(Oc3ccc(NC(=O)C4(C(=O)Nc5ccc(F)cc5)CC4)cc3)c2cc1OC", "observed": "cell growth or viability", "method": "trypan blue", "time": "72 h", "quantity": "pIC50", "result": 5.53}
{"SMILES": "Cn1c(-c2nnc(NC(=O)c3cc4c([nH]c5ccccc54)c(-c4ccccc4)n3)s2)cc2ccccc21", "observed": "cell growth or viability", "method": "MTT", "time": "72 h", "quantity": "pIC50", "result": 4.85}
{"SMILES": "CC(C)[C@H](N)C(=O)N1CCC[C@H]1B(O)O", "observed": "cell growth or viability", "method": "ATP luminescence", "time": "48 h", "quantity": "pIC50", "result": 6.69}
